NR2E3 ag-1: agonists of human NR2E3 nuclear receptor; CHO-S Gal4-NCOR/VP16-NR2E3 two-hybrid, luciferase; inhibition of corepressor binding, % at 3.98 µM; 360,000 compounds, 0.35% hits; AID 602229;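 active = inhibition above the mean of all tested compounds plus 3 SD, cut at about 70% in these data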;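 note: 0% = DMSO with NR2E3 transfected cells and 100% = cells lacking NR2E3 construct; higher means lower luciferase signal from less NR2E3 corepressor binding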
JMJD2C inh: inhibitors of human GASC-1 (JMJD2C) demethylase | 330,000 compounds, 0.069% hits | GST-JMJD2C(1-420) H3K9me3 demethylation, DELFIA europium | Q9H3R0 | inhibition, % at 2.35 µM;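 active = more than half of a compound's replicate wells show inhibition beyond 50%, single wells judged on their own value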;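 note: signal counts dimethyl H3K9 product captured on neutravidin plate; 0% = median of DMSO wells and 100% = 0.3 times that DMSO median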
Target sequence (Q9H3R0 1-420 limits assumed): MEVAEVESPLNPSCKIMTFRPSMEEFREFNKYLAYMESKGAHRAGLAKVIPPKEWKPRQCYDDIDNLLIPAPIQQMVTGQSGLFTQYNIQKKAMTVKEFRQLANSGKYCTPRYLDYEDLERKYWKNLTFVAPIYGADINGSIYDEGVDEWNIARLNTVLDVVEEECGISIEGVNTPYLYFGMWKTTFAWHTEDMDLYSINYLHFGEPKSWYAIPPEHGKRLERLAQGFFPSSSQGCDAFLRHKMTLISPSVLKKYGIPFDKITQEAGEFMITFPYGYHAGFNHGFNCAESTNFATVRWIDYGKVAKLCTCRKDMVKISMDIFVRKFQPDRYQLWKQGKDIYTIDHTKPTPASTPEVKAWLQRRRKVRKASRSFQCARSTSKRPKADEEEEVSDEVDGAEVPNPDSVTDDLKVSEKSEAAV
proKLK7 act: proKLK7 (human) activation, primary screen; purified proKLK7, EDANS-DABCYL substrate fluorescence; 100% is mature enzyme control, 0% vehicle; activation, % at 7 µM; 370,000 compounds, 0.9% hits;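 active = activation above the mean of all tested compounds plus 3 SD, computed per campaign excluding outliers beyond control limits, cut at about 13% in these data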
Target sequence (P49862 whole entry, looked up): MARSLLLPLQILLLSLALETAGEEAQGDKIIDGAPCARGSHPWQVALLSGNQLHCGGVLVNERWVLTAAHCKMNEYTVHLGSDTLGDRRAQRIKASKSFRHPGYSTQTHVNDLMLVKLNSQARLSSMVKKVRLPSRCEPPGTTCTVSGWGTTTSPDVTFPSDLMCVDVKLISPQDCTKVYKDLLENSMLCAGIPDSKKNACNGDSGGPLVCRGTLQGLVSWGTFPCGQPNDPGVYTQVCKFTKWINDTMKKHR
ADAM17 inh: inhibitors of human ADAM17; recombinant ADAM17, EDANS/DABCYL FRET peptide cleavage; P78536; inhibition, % at 6.95 µM; 370,000 compounds, 0.83% hits;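 active = inhibition above the mean of compounds lying between control limits plus 3 SD, set per campaign, cut at about 8.5% in these data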;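 note: 0% = DMSO-only wells as the low control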
ADAM10 inh: inhibitors of human ADAM10; O14672; inhibition, % at 7 µM; recombinant ADAM10, EDANS/DABCYL FRET peptide cleavage, 3 h; 370,000 compounds, 0.62% hits;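 active = inhibition above a per-campaign cutoff equal to the mean of compounds falling between control-based bounds plus 3 SD, cut at about 20% in these data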;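 note: 0% = DMSO wells while the 100% control is not disclosed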
NR2E3 ag-2: NR2E3 (human) agonism; Q9Y5X4; AID 2300; inhibition of corepressor binding, % at 4.78 µM; GST-NR2E3/biotin-RetCOR TR-FRET, 1536-well; 320,000 compounds, 0.12% hits;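 active = percent inhibition above the cutoff of mean plus 3 SD of all tested compounds, set per screening campaign, cut at about 20% in these data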;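 note: 0% = DMSO wells and 100% = biotin wells as full block of FRET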
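System: GST-NR2E3 and biotin-RetCOR proteins; probe or stimulus: 7 nM biotin-RetCOR; doses: compound at 4.8 µM, single dose; schedule: Compound–protein incubation for 5 h at 4 °C; detection: time-resolved FRET; read-out: percent inhibition; controls: biotin wells as high control, 0.6% DMSO wells as low control; format: 1536-well plates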
ADAM10 confirm: human ADAM10 inhibition, confirmation. shares compounds with ADAM10 inh. ADAM10 QFRET peptide cleavage, EDANS fluorescence. inhibition, % at 6.95 µM. 2,100 compounds, 1% hits;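 active = inhibition above about 20% chosen separately for each screening run, limit read from the data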;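 note: 0% = DMSO wells and 100% = marimastat wells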
ADAM17 counter: inhibits human ADAM17 in ADAM10 exosite counter-screen. ADAM17 QFRET peptide cleavage, EDANS fluorescence. inhibition, % at 6.95 µM. shares compounds with ADAM10 inh. AID 743214. 2,100 compounds, 0.5% hits;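 active = mean triplicate inhibition above the solvent-only control wells' mean plus 3 SD, cut at about 12% in these data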;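 note: 0% = DMSO wells and 100% = marimastat wells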
ADAM10 counter: counter-screen for ADAM17 exosite inhibitors: inhibitors of human ADAM10; AID 743256; recombinant ADAM10, EDANS/DABCYL FRET peptide cleavage, 3 h; 2,900 compounds, 47% hits; shares compounds with ADAM17 inh; inhibition, % at 6.95 µM;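 active = mean inhibition over the triplicate runs exceeds the activity threshold set in the earlier primary screen, cut at about 20% in these data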;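 note: 0% = DMSO wells and 100% = marimastat wells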
ADAM17 confirm: confirmation of inhibitors of human ADAM17 | AID 743257 | recombinant ADAM17, EDANS/DABCYL QFRET peptide cleavage | 2,900 compounds, 65% hits | inhibition, % at 6.95 µM | shares compounds with ADAM17 inh;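 active = mean inhibition across replicates above the hit cutoff set in the primary screen, cut at about 8.5% in these data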;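 note: 0% = DMSO wells and 100% = marimastat wells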
An asterisk follows results filed as active; i = inactive; x = not tested or not shown. Hits are enriched below; roughly 2.5% of the tested compounds scored in any of these assays.

SMILES | NR2E3 ag-1 | JMJD2C inh | proKLK7 act | ADAM17 inh | ADAM10 inh | NR2E3 ag-2 | ADAM10 confirm | ADAM17 counter | ADAM10 counter | ADAM17 confirm
CC(C)C[C@H](NC(=O)c1nc[nH]c1C(=O)NCc1ccccc1)C(=O)OCc1ccccc1 | -8 | -10 | 0 | 10* | 25* | 0 | 7 | 4 | 35* | 16*
CC(C)(/C=N/O)N(O)C=C1C=CC(=O)C=C1 | -9 | -1 | 0 | -7 | -5 | 0 | x | x | x | x
OC(c1ccc(Cl)c(F)c1)c1ncc(-c2cccc(C(F)(F)F)c2)[nH]1 (stereo not drawn) | 45 | x | 0 | 11* | 32* | x | 2 | 1 | 26* | 14*
COc1ccc(NC(=O)c2cc(-c3cc(Cl)ccc3OC)n[nH]2)c(OC)c1 | -11 | x | 0 | 13* | 29* | x | 7 | 2 | 35* | 18*
N#Cc1c(Cl)nc(N/N=C/c2ccccc2)c(Cl)c1Cl | -6 | -3 | 0 | 9.1* | 23* | 0 | 31* | 15* | -121 | -24
CC1(C)OC(=O)C2=C(C[C@@H](CCc3ccccc3)O[C@H]2CCc2cccc(Cl)c2)O1 | 6 | x | 1 | -2 | -5 | x | x | x | x | x
COC(=O)CN1C(c2cccc(Cl)c2)=Nc2ccc(Cl)cc2C1c1ccccc1 (stereo not drawn) | -13 | 29 | 1 | 16* | 21* | -1 | 5 | 2 | 11 | 8.8*
COc1cccc(/C(C)=N/NS(=O)(=O)c2ccc(Cl)cc2)c1 | -10 | 5 | 0 | -5 | -5 | 1 | x | x | x | x
O=C(CSc1nc2ccccc2[nH]1)Nc1ccc(F)c(F)c1 | 8 | -25 | 0 | 10* | 21* | 6 | 1 | 0 | 9 | 4
COc1ccc(O)c(/C=N/NC(=O)CN2CCS(=O)(=O)CC2)c1 | -18 | 4 | -34 | -42 | -161 | 1 | x | x | x | x
O=C1CC(N(CCc2ccccc2)C(=S)Nc2ccccc2)C(=O)N1c1ccc(Br)cc1 (stereo not drawn) | -9 | 9 | 0 | 17* | 35* | 0 | 8 | 4 | 46* | 22*
Cn1c(=O)c2c(-c3ccccc3)n(-c3ccccc3)cc2n(C)c1=O | -10 | x | 0 | -13 | -40 | x | x | x | x | x
CN1CCN(c2nc(-c3ccccc3)cc(C(F)(F)F)n2)CC1 | 9 | 9 | 1 | -10 | -27 | -2 | x | x | x | x
Cc1csc(SCC(=O)Nc2nc(-c3ccccc3)cs2)n1 | -30 | 2 | 2 | 12* | 22* | 1 | 0 | 1 | 19 | 14*
Cc1ccc(NC(=O)c2c(C(F)(F)F)nn(C)c2SCc2ccc(Cl)cc2)cc1C | -20 | 1 | 0 | 7 | 17 | 0 | x | x | x | x
Nc1c(Cl)cc(-c2csc(N3CCCC3c3nc4cc(Cl)c(N5CCCCC5)cc4n3CCCO)n2)cc1Cl (stereo not drawn) | 0 | 4 | -1 | 5 | 11 | 3 | x | x | x | x
CCN(c1ccc(NC(=O)COC(=O)/C=C/c2cccs2)cc1)C(C)C | 3 | 2 | 0 | 17* | 34* | -1 | 5 | 5 | 33* | 18*
O=S(=O)(c1ccccc1)N(CC(F)(F)F)c1ccc(C(O)(C(F)(F)F)C(F)(F)F)cc1 | -11 | x | 0 | 22* | 49* | x | 0 | 1 | 37* | 22*
NC(=O)c1ccsc1NC(=O)COC(=O)Cc1ccccc1[N+](=O)[O-] | 8 | x | 0 | -1 | 0 | x | x | x | x | x
c1ccc(CN2CCC(Nc3nc(-c4ccccc4)nc4ccccc34)CC2)cc1 | -3 | -14 | 0 | 8.9* | 21* | 4 | 8 | 3 | 22* | 15*
CC(C)C[C@H](NC(=O)c1nc[nH]c1C(=O)NCCCCCNC(=O)OC(C)(C)C)C(=O)OCc1ccccc1 | 15 | -3 | 0 | 14* | 29* | 0 | 9 | 2 | 42* | 21*
O=C1CC(=C(c2ccccc2)c2ccccc2)C(=O)N1CCCCN1CCN(c2cccc(Cl)c2)CC1 | 15 | -8 | 0 | 12* | 32* | 6 | 5 | 1 | 4 | 8
COc1ccc(Nc2oc(COc3cccc(C)c3)nc2C#N)cc1 | -115 | 107 | -1 | 10* | 30* | -2 | 4 | 1 | 21* | 13*
COc1cc(/C=N/O)cc(Br)c1OCc1ccc(Cl)cc1 | -17 | 4 | 0 | 8.9* | 21* | 1 | 13 | 3 | 21* | 11*
Cc1ccc(NC(=O)c2cc(S(=O)(=O)NCCc3ccccc3)ccc2F)cc1Cl | -10 | -1 | 0 | 16* | 23* | -1 | 10 | 3 | 24* | 14*
SMILES | NR2E3 ag-1 | JMJD2C inh | proKLK7 act | ADAM17 inh | ADAM10 inh | NR2E3 ag-2 | ADAM10 confirm | ADAM17 counter | ADAM10 counter | ADAM17 confirm
CCOc1ccc(N(CC(=O)NCCSc2ccccn2)S(=O)(=O)c2ccc(Cl)cc2)cc1 | -31 | 8 | -1 | 0 | -3 | -1 | x | x | x | x
Cc1ccc(Nc2nnc(SCC(=O)Nc3cccc(S(=O)(=O)N4CCCCC4)c3)s2)cc1 | 5 | -5 | 0 | 11* | 27* | 3 | 9 | 3 | 30* | 17*
O=C(Cn1nc(C(F)F)cc1C(F)F)NNC(=S)Nc1ccc(F)cc1 | -2 | 5 | -1 | 1 | 0 | 2 | x | x | x | x
CCOc1ccc(C2CC=C(C(=O)O)CN2S(=O)(=O)c2ccc(C)cc2)cc1 (stereo not drawn) | x | x | 0 | 0 | -2 | x | x | x | x | x
Cc1ccc(-c2csc(C(O)(c3ccccc3)C(F)(F)F)n2)cc1C (stereo not drawn) | -20 | x | -1 | 7 | 6 | x | x | x | x | x
CCc1ccc(S(=O)(=O)Nc2ccc(-c3nc4cccnc4s3)cc2)s1 | -62 | -3 | -33 | i | i | 4 | x | x | x | x
